According to ChEMBL document CHEMBL3352515, “Design, synthesis, antiviral and cytostatic activity of ω-(1H-1,2,3-triazol-1-yl)(polyhydroxy)alkylphosphonates as acyclic nucleotide analogues” (Bioorg Med Chem, 2014):
The source made the active and inactive calls. The rule behind the calls is not given here.

Columns and labels:
[1] = system: HeLa; assay: Cytostatic activity against human HeLa cells assessed as inhibition of proliferation after 72 hrs by Coulter cell counting method; assay type: functional, cell-based
In short: (§1)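 (5–7.5) × 10⁴ tumor cells per well were exposed to test compound at 37 °C in humidified CO₂. Incubation ran 48 h for L1210 and 72 h for CEM and HeLa. Cells were then counted in a Coulter counter. IC₅₀ is the concentration that inhibits cell proliferation by 50%.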

[2] = system: Vesicular stomatitis virus; assay: Antiviral activity against Vesicular stomatitis virus infected in HeLa cells assessed as inhibition of virus-induced cytopathogenicity; assay type: functional, organism-based
In short: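 HeLa cell monolayers (confluent) were infected with 100 CCID50 of VSV in the presence of serial compound concentrations. Viral cytopathicity was read when complete in untreated infected controls. EC50 is the concentration that reduced virus-induced cytopathogenicity by 50%.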

[3] = system: CCRF-CEM; assay: Cytostatic activity against human CEM cells assessed as inhibition of proliferation after 72 hrs by Coulter cell counting method; assay type: functional, cell-based; in short: as §1
[4] = system: L1210; assay: Cytostatic activity against mouse L1210 cells assessed as inhibition of proliferation after 48 hrs by Coulter cell counting method; assay type: functional, cell-based; conditions: L1210, 48 h; in short: as §1
[5] = system: Human alphaherpesvirus 3; assay: Antiviral activity against Thymidine kinase-negative Varicella-zoster virus 07-1 infected in HEL assessed as reduction in virus plaque formation; assay type: functional, organism-based; conditions: Human alphaherpesvirus 3, 07-1
In short: (§2)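 Confluent HEL fibroblast cultures were inoculated with 20 PFU of VZV together with varying compound concentrations. Plaque formation was recorded once complete in untreated infected controls. EC50 is the concentration that reduced viral plaque formation by 50%.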

[6] = system: Human alphaherpesvirus 3; assay: Antiviral activity against Thymidine kinase-positive Varicella-zoster virus Oka infected in HEL assessed as reduction in virus plaque formation; assay type: functional, organism-based; conditions: Human alphaherpesvirus 3, strain Oka vaccine; in short: as §2
[7] = system: Respiratory syncytial virus; assay: Antiviral activity against Respiratory syncytial virus infected in HeLa cells assessed as inhibition of virus-induced cytopathogenicity; assay type: functional, organism-based
In short: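 Confluent host-cell monolayers in 96-well plates were inoculated with 100 CCID₅₀ of virus while exposed to a range of test compound concentrations. Cytopathic effect was scored once it was complete in untreated infected controls. EC₅₀ is the concentration that reduces virus-induced cytopathogenicity by 50%.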

**Q.** O=c1cnn(Cc2cn(C[C@H](OCc3ccccc3)[C@@H](O)P(=O)(OCc3ccccc3)OCc3ccccc3)nn2)c(=O)[nH]1 was tested. Which IC50 [1] did it give?
**A.** 64 µM

**Q.** What about the inhibition [2] of the same compound?
**A.** inactive

**Q.** And the IC50 [3]?
**A.** 71 µM

**Q.** What about the IC50 [4] of the same compound?
**A.** 78 µM

**Q.** What about the EC50 [5] of the same compound?
**A.** 70 µM

**Q.** What about the EC50 [6] of the same compound?
**A.** 63.7 µM

**Q.** What about the inhibition [7] of the same compound?
**A.** inactive
